Screening results from PubChem.
TAAR1 antag: antagonists of human TAAR1; actives 1.5% (n = 360,000); AID 624466; Q96RJ0; inhibition, % at 3 µM; CHO RD-HGA16 TAAR1, Fluo-8 calcium fluorescence, antagonist;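 active = inhibition above a per-plate cutoff, the mean inhibition of test compounds on that plate plus 3 SD, cut at about 49% in these data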
Target sequence (Q96RJ0 whole entry, looked up): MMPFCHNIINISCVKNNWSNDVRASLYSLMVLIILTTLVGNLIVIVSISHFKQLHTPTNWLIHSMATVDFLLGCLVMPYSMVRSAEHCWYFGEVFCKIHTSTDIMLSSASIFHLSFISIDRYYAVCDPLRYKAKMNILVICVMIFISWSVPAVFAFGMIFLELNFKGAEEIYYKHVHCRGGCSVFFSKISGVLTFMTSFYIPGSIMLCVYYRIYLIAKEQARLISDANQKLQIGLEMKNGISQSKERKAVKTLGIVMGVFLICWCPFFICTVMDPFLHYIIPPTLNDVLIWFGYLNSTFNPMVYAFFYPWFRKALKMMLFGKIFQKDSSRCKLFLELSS
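Assay system: RD-HGA16 CHO cells with stable hTAAR1 and Gα16 / Reagent: EC80 β-phenethylamine stimulus / Doses: 3 µM, single point / Timing: dye loading 75 min at 37 °C, then 30 min room temperature / Measured by: Fluo-8 intracellular calcium dye fluorescence, real-time kinetic reads / Controls: vehicle wells and EC80 agonist wells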
CHO parental Ca: signal in parental CHO cells, OX1R antagonist counter-screen | parental CHO-K1, ATP-induced calcium, Fluo-8 fluorescence | inhibition, % at 5.6 µM | actives 0.63% (n = 330,000);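 active = inhibition above that plate's mean sample inhibition plus 3 SD, cut at about 26% in these data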
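test system = CHO parental line | reagent = ATP stimulus | measured by = intracellular calcium via Fluo-8 no-wash fluorescent dye | control set = ATP and no-ATP DMSO wells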
OX1R antag-1: blocks the human orexin 1 receptor; O43613; CHO/OX1R cells, Fluo-8 calcium fluorescence, orexin A; inhibition, % at 5 µM; actives 0.43% (n = 330,000); AID 434989;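 active = inhibition above its plate's threshold, mean inhibition of all tested compounds on the plate plus 3 SD, cut at about 37% in these data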
Target sequence (O43613 whole entry, looked up): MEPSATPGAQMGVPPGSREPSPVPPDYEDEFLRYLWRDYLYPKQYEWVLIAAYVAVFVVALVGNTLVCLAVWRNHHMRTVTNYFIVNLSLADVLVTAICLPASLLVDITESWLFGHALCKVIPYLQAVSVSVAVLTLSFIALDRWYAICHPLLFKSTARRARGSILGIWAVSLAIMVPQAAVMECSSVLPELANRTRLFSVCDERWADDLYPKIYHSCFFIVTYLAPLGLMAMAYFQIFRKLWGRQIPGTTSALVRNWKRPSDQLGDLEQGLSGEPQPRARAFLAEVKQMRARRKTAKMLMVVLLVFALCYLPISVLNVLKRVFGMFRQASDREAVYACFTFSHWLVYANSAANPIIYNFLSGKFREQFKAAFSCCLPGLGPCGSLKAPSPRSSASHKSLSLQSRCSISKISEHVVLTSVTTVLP
TAAR1 agonist: agonists of human TAAR1; Q96RJ0; CHO RD-HGA16 TAAR1, Fluo-8 calcium fluorescence; vehicle wells 0%, saturating PEA agonist 100%; activation, % at 3 µM; actives 0.99% (n = 360,000); AID 624467;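 active = activation above the mean activation of all test compounds in the run plus 3 SD, cut at about 38% in these data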
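test system = CHO RD-HGA16 cells carrying human TAAR1 plus Gα16 | schedule = 17-24 h seeding, 75 min 37 °C dye, 30 min RT | compound dosing = 3 µM single concentration | control set = DMSO and PEA EC100 | replicates = n 1 | signal = Fluo-8 fluorescence, 5 s baseline then 140 s kinetic read | measure = percent activation vs PEA EC100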
OX1R antag-2: blocks the human orexin 1 receptor; OX1R-expressing cells, FRET antagonist read-out; inhibition, % at 6.6 µM; O43613; actives 1.8% (n = 330,000); in the data active = inhibition mostly above about 38%, no sharp cut-off; inactive = mostly below about 40%
Each line names hits and unclear results; the compound was inactive in the other large screens. This is a sample that favours compounds with a hit; in the whole collection about 3.9% have one here.

COc1ccc(-c2cc(C(=O)OCC(=O)N3CCCCC3)c3ccccc3n2)cc1OC	TAAR1 antag 70.6
COC(=O)C[C@@H]1C=C[C@H](NC(=O)c2ccccc2)[C@@H](CO)O1	none (no result: CHO parental Ca, OX1R antag-1, OX1R antag-2)
O=C(Nc1ccc(Oc2ccccc2)cc1)c1csc([C@H]2C[C@H](O)[C@@H](CO)O2)n1	TAAR1 antag 68 (no result: CHO parental Ca, OX1R antag-1, OX1R antag-2)
O=C(Oc1c(Cl)cc(Cl)c2cccnc12)c1ccco1	CHO parental Ca 34
COc1ccc(NC(=O)CN(C)C(=O)c2cc(-c3cccs3)nn2-c2ccccc2)cc1	TAAR1 antag 55
Nc1nc(=O)n(C2CC(O)C(CO)O2)cc1F (centres undefined)	none (no result: CHO parental Ca, OX1R antag-1, OX1R antag-2)
COC(=O)C1=C(C)N(Cc2ccccc2C(F)(F)F)C(=NCc2ccccc2C(F)(F)F)NC1c1ccc(Cl)cc1 (centres undefined)	none (no result: CHO parental Ca, OX1R antag-1, OX1R antag-2)
COc1ccccc1CCNC(=O)C(=O)NCC1OCCN1S(=O)(=O)c1ccc2c(c1)OCCO2 (centres undefined)	TAAR1 agonist 39
C[C@H](CO)N1C[C@H](C)[C@@H](CN(C)C(=O)Nc2ccc3c(c2)OCO3)Oc2c(NC(=O)Nc3ccc(C(F)(F)F)cc3)cccc2C1=O	TAAR1 antag 80
CC(=O)Nc1ccc(Nc2cc(C)nc3c(-c4ccccc4)cnn23)cc1	TAAR1 antag 49, TAAR1 agonist 41
Cc1ccc(C)c(NC(=O)Cc2nc(CCl)cs2)c1	none
O=C(NCC1COc2ccccc2O1)c1ccc(Cl)c(S(=O)(=O)N2CCCC2)c1 (centres undefined)	OX1R antag-2 34
Nc1nc(-c2ccc([N+](=O)[O-])cc2)cc(=O)[nH]1	none (no result: CHO parental Ca, OX1R antag-1, OX1R antag-2)
CCCCOc1ccc(S(=O)(=O)NC(=O)C2(C)CCN2C(=O)Cc2cccs2)cc1 (centres undefined)	none (no result: CHO parental Ca, OX1R antag-1, OX1R antag-2)
O=C(OCCCOC(=O)c1ccc([N+](=O)[O-])o1)c1ccc([N+](=O)[O-])o1	OX1R antag-2 53
COc1cccc2cc(C(C)N(CCCN3CCOCC3)C(=S)Nc3cccc(C)c3C)oc12 (centres undefined)	TAAR1 agonist 39.2
CCc1ccc([C@@H]2CC=C(C(=O)O)[C@H](c3ccccc3F)N2S(=O)(=O)c2ccc(C)cc2)cc1	OX1R antag-2 60
CC1CN(c2ccc([N+](=O)[O-])c(NCCOc3ccccc3)c2)CC(C)N1 (centres undefined)	none
COc1ccccc1CNC(=O)COc1cc2c(c3oc(=O)cc(C)c13)CCC(C)(C)O2	TAAR1 antag 53.2
Cc1cccc(C)c1NC(=O)C1(C)CSCC(=O)N1Cc1ccco1 (centres undefined)	none (no result: CHO parental Ca, OX1R antag-1, OX1R antag-2)
CCn1c2ccccc2c2cc(NC(=O)CSc3nnc(-c4ccccc4OC)n3N)ccc21	OX1R antag-2 56
CC(C)CN1CCC(CN2C(=S)NC[C@@H]2Cc2ccccc2)CC1	none (no result: CHO parental Ca, OX1R antag-1, OX1R antag-2)
CCn1c(SCC(=O)c2ccc3ccccc3c2)nnc1-c1ccco1	OX1R antag-2 74
COc1ccc2cc3cc(C(=O)NCCc4ccc(OC)c(OC)c4)oc3nc2c1	none
Cc1cc(C)n2nc(C(=O)OCC(=O)N(C)C3CCS(=O)(=O)C3)nc2n1 (centres undefined)	none
CCOC(=O)N1CCN(C(=O)CSCC(=O)Nc2nc(-c3ccc(-c4ccccc4)cc3)cs2)CC1	TAAR1 antag 70.2, CHO parental Ca 90.8, OX1R antag-1 52.8, OX1R antag-2 47.9
Cc1ccc(S(=O)(=O)N2C[C@H]3N(C(=O)OC(C)C)N(C(=O)OC(C)C)C[C@H](OC(=O)Nc4c(C)noc4C)[C@@]3(O)C2)cc1	none (no result: CHO parental Ca, OX1R antag-1, OX1R antag-2)
O=[N+]([O-])c1ccc(O)c(/C=N/Nc2ccccn2)c1	TAAR1 antag 72.9, CHO parental Ca 86.8, OX1R antag-1 74.7, TAAR1 agonist 44.6
COc1ccc(NC(=O)c2cc(-c3cc(OC)c(OC)c(OC)c3)nc3ccccc23)cc1OC	TAAR1 antag 55
Clc1ccc(CCNc2ncnc3c2nnn3Cc2ccccc2)cc1	TAAR1 agonist 37.7
C[C@@H]1CN([C@H](C)CO)C(=O)c2cc(NC(=O)Nc3ccc(C(F)(F)F)cc3)ccc2O[C@H]1CN(C)Cc1ccc(Cl)c(Cl)c1	none
COc1ccc(OC)c2c1C(=O)c1ccccc1C2=O	OX1R antag-2 65.4
Cc1ccc(NS(=O)(=O)c2ccc(-c3coc(C)n3)cc2)c(Cl)c1	none (no result: CHO parental Ca, OX1R antag-1, OX1R antag-2)
COc1ccccc1NC(=O)c1cc(-c2ccc(OC)c(OC)c2)nc2ccccc12	TAAR1 antag 55 (no result: CHO parental Ca, OX1R antag-1, OX1R antag-2)
COc1ccc2c(c1)CSC(c1ccccc1)C2=O (centres undefined)	none (no result: CHO parental Ca, OX1R antag-1, OX1R antag-2)
Cc1ccc(C(=O)N/C(=C/c2ccc(-c3cc(C(F)(F)F)ccc3Cl)o2)C(=O)NCc2cccnc2)cc1	OX1R antag-2 36
CCOC(=O)c1c(C)[nH]c(C)c1C(=O)CSc1nc2ccccc2c(=O)n1-c1ccc(C)cc1	none
CCN(C(=O)COC(=O)/C(C#N)=C/c1ccc(OC)cc1)C1CCS(=O)(=O)C1 (centres undefined)	none
O=C(OCc1nnc(-c2ccccc2)o1)c1ccc([N+](=O)[O-])s1	OX1R antag-2 46.9
c1ccc(Cc2cnc(N3CCN(Cc4cccc(-c5ccsc5)n4)CC3)nc2)cc1	none (no result: CHO parental Ca, OX1R antag-1, OX1R antag-2)
CN1CCS/C1=C\C=C1/SC(=S)N(CC(=O)O)C1=O	TAAR1 agonist 45.5 (no result: CHO parental Ca, OX1R antag-1, OX1R antag-2)
CCC(C)NC(=O)CN(c1ccc(Cl)c(Cl)c1)S(C)(=O)=O (centres undefined)	none
C=CCn1c(C)nnc1SCC(=O)Nc1ccccc1C(=O)NC1CC1	none (no result: CHO parental Ca, OX1R antag-1, OX1R antag-2)
CC(=O)c1c(NCc2ccccc2)nc(=O)n(-c2ccccc2)c1C	none
CC(C)(C)c1ccc(OCCCCCCN2CCNCC2)cc1	none
CCOC(=O)C1=NN(C(=O)c2ccccc2)C(O)(c2ccc(C)cc2)C1 (centres undefined)	TAAR1 agonist 38.3
CC1Sc2ccc(S(=O)(=O)N3CCC(C(=O)NCC(C)c4ccccc4)CC3)cc2NC1=O (centres undefined)	CHO parental Ca 34, TAAR1 agonist 42
C#CCn1cc(/C=N/NC(=O)c2cc3ccccc3o2)c2ccccc21	OX1R antag-2 72
Cc1ccc(OCC(=O)NNC(=O)c2cc3ccccc3o2)cc1C	CHO parental Ca 49
Cc1cccc(C)c1NC(=O)CN(c1ccccn1)S(=O)(=O)c1ccc(F)cc1	none
O=C(Nc1ccc(Cc2ccncc2)cc1)c1ccc(Cl)c([N+](=O)[O-])c1	TAAR1 antag 74, CHO parental Ca 83, OX1R antag-1 77, OX1R antag-2 128
CCc1ccc(N/C(N)=N/c2nc(CSc3ccccn3)cc(=O)[nH]2)cc1	TAAR1 antag 55.2
CC(C)C[C@H](NC(=O)c1[nH]cnc1C(=O)N[C@H](C)c1ccccc1)C(=O)OC(C)(C)C	none
CC(C)Cn1c(N)c(C(=O)COC(=O)c2cc(S(=O)(=O)N3CCOCC3)ccc2Br)c(=O)n(C)c1=O	TAAR1 antag 54
CCN(C(=O)CSc1nnc(-c2ccccc2)o1)c1c(N)n(Cc2ccccc2)c(=O)[nH]c1=O	OX1R antag-2 70
CCOC(=O)[C@]12CCCC=C1N(Cc1cccc3ccccc13)C(=O)[C@H](CC(=O)NCCCOC)C2	none (no result: CHO parental Ca, OX1R antag-1, OX1R antag-2)
O=C1C(=O)N(CCN2CCOCC2)C(c2ccccn2)/C1=C(/O)c1ccc(F)cc1 (centres undefined)	OX1R antag-2 42.9
Cc1cc(S(=O)(=O)c2ccc([N+](=O)[O-])cn2)ccc1Br	CHO parental Ca 55
COC(=O)C1=C(C)NC(=S)NC1c1ccc(Br)cc1 (centres undefined)	none (no result: CHO parental Ca, OX1R antag-1, OX1R antag-2)
